Measured values as given in ChEMBL document CHEMBL1140952 (J Med Chem, 2009).
pIC50: −log10 of the molar value. ≈ marks a conversion by molar mass, not a printed value.

Tests used:
Aurora kinase B = Aurora kinase B (Homo sapiens, UniProt Q96GD4); assay: Inhibition of Aurora B
[1] = Protein binding in Beagle dog; assay type: ADME, organism-based, Canis lupus familiaris; conditions: in vivo, read-out: PB
[2] = Antiproliferative activity against Met-dependent human GTL16 cells after 72 hrs by MTS assay; assay type: functional, cell-based; conditions: GTL 16, 72 h
[3] = target: Proto-oncogene tyrosine-protein kinase Src (Homo sapiens, UniProt P12931); assay: Inhibition of Src by Ambit binding assay
[4] = target: Inhibitor of NF-kappa-B kinase alpha/beta (Homo sapiens, UniProt O14920+O15111); assay: Inhibition of IKK1/2
[5] = Tmax in BALB/c mouse at 10 mg/kg, po; assay type: ADME, organism-based; parameters: dose 10 mg/kg, route oral; conditions: in vivo
Summary of the method: (§1)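 In-life PK: single iv and oral doses given in 70% PEG400-30% water, orally as a solution formulation. Mouse values are averages of six animals and rat values of three. Dog values are averages of two or three animals per route. Plasma Cmax, Tmax, AUC0-24h, iv t1/2, Cl, Vss and oral bioavailability were derived.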

[6] = Oral bioavailability in BALB/c mouse at 10 mg/kg; assay type: ADME, organism-based; conditions: in vivo; summary of the method: as §1
[7] = target: T1, Hepatocyte growth factor receptor (Homo sapiens, UniProt P08581); assay: Inhibition of Met phosphorylation in human GTL16 cells after 30 mins; assay type: cell-based
Summary of the method: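 Human GTL-16 gastric carcinoma cells were incubated with compound for 30 min, then lysed. Phospho-Met protein levels in the lysates were assessed across a range of concentrations.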

[8] = Inhibition of CDK2E
[9] = Tmax in Beagle dog at 5 mg/kg, po; assay type: ADME, organism-based, Canis lupus familiaris; parameters: dose 5 mg/kg, route oral; conditions: in vivo; summary of the method: as §1
[10] = Protein binding in BALB/c mouse; assay type: ADME, organism-based; conditions: in vivo, read-out: PB
Canis familiaris = assay: Cmax in Beagle dog at 5 mg/kg, po; assay type: ADME, organism-based, Canis lupus familiaris; parameters: dose 5 mg/kg, route oral; conditions: in vivo; summary of the method: as §1
[11] = target: Serine/threonine-protein kinase PLK1 (Homo sapiens, UniProt P53350); assay: Inhibition of plk1/3
[12] = Tmax in Sprague-Dawley rat at 10 mg/kg, po; assay type: ADME, organism-based; parameters: dose 10 mg/kg, route oral; conditions: in vivo; summary of the method: as §1
[13] = Half life in Beagle dog at 1 mg/kg, iv; assay type: ADME, organism-based, Canis lupus familiaris; parameters: dose 1 mg/kg, route intravenous; conditions: in vivo; summary of the method: as §1
[14] = Clearance in Beagle dog at 1 mg/kg, iv; assay type: ADME, organism-based, Canis lupus familiaris; parameters: dose 1 mg/kg, route intravenous; conditions: in vivo; summary of the method: as §1
[15] = Cmax in human GTL16 cells xenografted athymic mouse at 6.25 mg/kg, po; assay type: ADME, organism-based; parameters: dose 6.25 mg/kg, route oral; conditions: in vivo
Summary of the method: (§2)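 GTL-16 human gastric carcinoma cells were implanted subcutaneously in athymic mice and tumors staged to about 125 mm³. The compound was then given orally once daily for 14 consecutive days. Drug exposure (Cmax, AUC0-24h) was measured at the dose levels. Toxicity was judged by weight loss or morbidity.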

[16] = target: Serine/threonine-protein kinase pim-1 (Homo sapiens, UniProt P11309); assay: Inhibition of pim1
[17] = Inhibition of PKA
[18] = Clearance in BALB/c mouse at 5 mg/kg, iv; assay type: ADME, organism-based; parameters: dose 5 mg/kg, route intravenous; conditions: in vivo; summary of the method: as §1
[19] = Antitumor activity in human GTL16 cells xenografted athymic mouse at 6.25 mg/kg, po administered once daily for 14 days; assay type: functional; conditions: GTL 16, 336 h, read-out: TGI
[20] = Oral bioavailability in Beagle dog at 5 mg/kg; assay type: ADME, organism-based, Canis lupus familiaris; conditions: in vivo; summary of the method: as §1
[21] = Oral bioavailability in Sprague-Dawley rat at 10 mg/kg; assay type: ADME, organism-based; conditions: in vivo; summary of the method: as §1
Mus musculus [22] = assay: Toxicity in human GTL16 cells xenografted athymic mouse assessed as weight loss/morbidity at 25 mg/kg, po; assay type: organism-based; parameters: dose 25 mg/kg, route oral; conditions: in vivo; summary of the method: as §2
[23] = AUC (0 to 24 hrs) in human GTL16 cells xenografted athymic mouse at 6.25 mg/kg, po; assay type: ADME, organism-based; parameters: time < 24 hr, dose 6.25 mg/kg, route oral; conditions: in vivo; summary of the method: as §2
NCI-N87 = assay: Antiproliferative activity against Met-independent human NCI-N87 cells after 72 hrs by MTS assay; assay type: functional, cell-based; conditions: NCI-N87, 72 h
[24] = target: Macrophage-stimulating protein receptor (Homo sapiens, UniProt Q04912); assay: Inhibition of Ron
NCI-H1993 = assay: Antiproliferative activity against Met-dependent human NCI-H1993 cells after 72 hrs by MTS assay; assay type: functional, cell-based; conditions: NCI-H1993, 72 h
[25] = target: Platelet-derived growth factor receptor beta (Homo sapiens, UniProt P09619); assay: Inhibition of PDGFRbeta by cellular proliferation assay
[26] = target: MAP kinase-activated protein kinase 2 (Homo sapiens, UniProt P49137); assay: Inhibition of MK2
Rattus norvegicus = assay: Cmax in Sprague-Dawley rat at 10 mg/kg, po; assay type: ADME, organism-based; parameters: dose 10 mg/kg, route oral; conditions: in vivo; summary of the method: as §1
[27] = target: Tyrosine-protein kinase Blk (Homo sapiens, UniProt P51451); assay: Inhibition of Blk by Ambit binding assay
[28] = target: Tyrosine-protein kinase Mer (Homo sapiens, UniProt Q12866); assay: Inhibition of Mer
[29] = target: Mitogen-activated protein kinase 14 (Homo sapiens, UniProt Q16539); assay: Inhibition of p38alpha
[30] = target: High affinity nerve growth factor receptor (Homo sapiens, UniProt P04629); assay: Inhibition of TrkA
[31] = Protein binding in Sprague-Dawley rat; assay type: ADME, organism-based; conditions: in vivo, read-out: PB
[32] = target: T1, Hepatocyte growth factor receptor; assay: Inhibition of MET
Mus musculus [33] = assay: Cmax in BALB/c mouse at 10 mg/kg, po; assay type: ADME, organism-based; parameters: dose 10 mg/kg, route oral; conditions: in vivo; summary of the method: as §1
Mus musculus [34] = assay: Toxicity in human GTL16 cells xenografted athymic mouse assessed as weight loss/morbidity at 50 mg/kg, po; assay type: organism-based; parameters: dose 50 mg/kg, route oral; conditions: in vivo; summary of the method: as §2
[35] = Clearance in Sprague-Dawley rat at 5 mg/kg, iv; assay type: ADME, organism-based; parameters: dose 5 mg/kg, route intravenous; conditions: in vivo; summary of the method: as §1
[36] = target: BDNF/NT-3 growth factors receptor (Homo sapiens, UniProt Q16620); assay: Inhibition of TrkB
[37] = Cmax in human GTL16 cells xenografted athymic mouse at 50 mg/kg, po; assay type: ADME, organism-based; parameters: dose 50 mg/kg, route oral; conditions: in vivo; summary of the method: as §2
[38] = Half life in BALB/c mouse at 5 mg/kg, iv; assay type: ADME, organism-based; parameters: dose 5 mg/kg, route intravenous; conditions: in vivo; summary of the method: as §1
[39] = AUC (0 to 24 hrs) in human GTL16 cells xenografted athymic mouse at 50 mg/kg, po; assay type: ADME, organism-based; parameters: time < 24 hr, dose 50 mg/kg, route oral; conditions: in vivo; summary of the method: as §2
[40] = Antiproliferative activity against Met-driven human U87 cells after 72 hrs by MTS assay; assay type: functional, cell-based, U-87MG ATCC; conditions: U-87 MG
[41] = Antitumor activity in human GTL16 cells xenografted athymic mouse at 50 mg/kg, po administered once daily for 14 days; assay type: functional; conditions: GTL 16, 336 h, read-out: TGI
[42] = Antitumor activity in human GTL16 cells xenografted athymic mouse at 25 mg/kg, po administered once daily for 14 days; assay type: functional; conditions: GTL 16, 336 h, read-out: TGI
Ephrin type-A receptor 3 = Ephrin type-A receptor 3 (Homo sapiens, UniProt P29320); assay: Inhibition of Epha3 by Ambit binding assay
[43] = Half life in Sprague-Dawley rat at 5 mg/kg, iv; assay type: ADME, organism-based; parameters: dose 5 mg/kg, route intravenous; conditions: in vivo; summary of the method: as §1
[44] = Aqueous solubility at pH 1.0; assay type: physicochemical
[45] = Volume of distribution at steady state in Beagle dog at 1 mg/kg, iv; assay type: ADME, organism-based, Canis lupus familiaris; parameters: dose 1 mg/kg, route intravenous; conditions: in vivo, read-out: Vdss; summary of the method: as §1
[46] = Volume of distribution at steady state in Sprague-Dawley rat at 5 mg/kg, iv; assay type: ADME, organism-based; parameters: dose 5 mg/kg, route intravenous; conditions: in vivo, read-out: Vdss; summary of the method: as §1
Mus musculus [47] = assay: Toxicity in human GTL16 cells xenografted athymic mouse assessed as weight loss/morbidity at 6.25 mg/kg, po; assay type: organism-based; parameters: dose 6.25 mg/kg, route oral; conditions: in vivo; summary of the method: as §2
[48] = target: Vascular endothelial growth factor receptor 2 (Homo sapiens, UniProt P35968); assay: Inhibition of VEGFR2
[49] = Volume of distribution at steady state in BALB/c mouse at 5 mg/kg, iv; assay type: ADME, organism-based; parameters: dose 5 mg/kg, route intravenous; conditions: in vivo, read-out: Vdss; summary of the method: as §1
[50] = target: Tyrosine-protein kinase receptor TYRO3 (Homo sapiens, UniProt Q06418); assay: Inhibition of Tyro3
Chain of Tyrosine-protein kinase receptor TYRO3 (Q06418 whole entry): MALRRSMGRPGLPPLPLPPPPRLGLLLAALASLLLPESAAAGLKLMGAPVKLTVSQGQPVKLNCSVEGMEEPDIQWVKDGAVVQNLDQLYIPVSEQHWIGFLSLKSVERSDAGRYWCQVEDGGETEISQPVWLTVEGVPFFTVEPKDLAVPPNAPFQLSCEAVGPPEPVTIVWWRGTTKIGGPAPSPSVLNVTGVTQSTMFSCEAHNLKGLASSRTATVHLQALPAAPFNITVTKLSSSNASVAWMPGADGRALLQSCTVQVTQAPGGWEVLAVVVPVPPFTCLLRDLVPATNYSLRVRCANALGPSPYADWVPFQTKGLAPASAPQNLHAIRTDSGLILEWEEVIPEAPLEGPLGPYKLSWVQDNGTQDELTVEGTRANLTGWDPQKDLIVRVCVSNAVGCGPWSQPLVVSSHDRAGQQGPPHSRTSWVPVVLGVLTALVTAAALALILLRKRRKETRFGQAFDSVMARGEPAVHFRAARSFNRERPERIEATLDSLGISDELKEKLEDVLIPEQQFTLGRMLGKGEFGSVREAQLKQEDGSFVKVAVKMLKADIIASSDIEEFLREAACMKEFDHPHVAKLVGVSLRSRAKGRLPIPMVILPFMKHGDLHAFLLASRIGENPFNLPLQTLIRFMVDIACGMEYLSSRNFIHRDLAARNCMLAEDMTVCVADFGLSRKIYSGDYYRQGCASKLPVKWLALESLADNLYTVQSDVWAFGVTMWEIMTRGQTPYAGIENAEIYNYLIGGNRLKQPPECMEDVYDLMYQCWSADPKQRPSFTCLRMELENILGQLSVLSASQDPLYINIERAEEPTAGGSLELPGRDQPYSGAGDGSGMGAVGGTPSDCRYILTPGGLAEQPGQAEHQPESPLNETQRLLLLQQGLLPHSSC

T1 sequence (P08581 whole entry): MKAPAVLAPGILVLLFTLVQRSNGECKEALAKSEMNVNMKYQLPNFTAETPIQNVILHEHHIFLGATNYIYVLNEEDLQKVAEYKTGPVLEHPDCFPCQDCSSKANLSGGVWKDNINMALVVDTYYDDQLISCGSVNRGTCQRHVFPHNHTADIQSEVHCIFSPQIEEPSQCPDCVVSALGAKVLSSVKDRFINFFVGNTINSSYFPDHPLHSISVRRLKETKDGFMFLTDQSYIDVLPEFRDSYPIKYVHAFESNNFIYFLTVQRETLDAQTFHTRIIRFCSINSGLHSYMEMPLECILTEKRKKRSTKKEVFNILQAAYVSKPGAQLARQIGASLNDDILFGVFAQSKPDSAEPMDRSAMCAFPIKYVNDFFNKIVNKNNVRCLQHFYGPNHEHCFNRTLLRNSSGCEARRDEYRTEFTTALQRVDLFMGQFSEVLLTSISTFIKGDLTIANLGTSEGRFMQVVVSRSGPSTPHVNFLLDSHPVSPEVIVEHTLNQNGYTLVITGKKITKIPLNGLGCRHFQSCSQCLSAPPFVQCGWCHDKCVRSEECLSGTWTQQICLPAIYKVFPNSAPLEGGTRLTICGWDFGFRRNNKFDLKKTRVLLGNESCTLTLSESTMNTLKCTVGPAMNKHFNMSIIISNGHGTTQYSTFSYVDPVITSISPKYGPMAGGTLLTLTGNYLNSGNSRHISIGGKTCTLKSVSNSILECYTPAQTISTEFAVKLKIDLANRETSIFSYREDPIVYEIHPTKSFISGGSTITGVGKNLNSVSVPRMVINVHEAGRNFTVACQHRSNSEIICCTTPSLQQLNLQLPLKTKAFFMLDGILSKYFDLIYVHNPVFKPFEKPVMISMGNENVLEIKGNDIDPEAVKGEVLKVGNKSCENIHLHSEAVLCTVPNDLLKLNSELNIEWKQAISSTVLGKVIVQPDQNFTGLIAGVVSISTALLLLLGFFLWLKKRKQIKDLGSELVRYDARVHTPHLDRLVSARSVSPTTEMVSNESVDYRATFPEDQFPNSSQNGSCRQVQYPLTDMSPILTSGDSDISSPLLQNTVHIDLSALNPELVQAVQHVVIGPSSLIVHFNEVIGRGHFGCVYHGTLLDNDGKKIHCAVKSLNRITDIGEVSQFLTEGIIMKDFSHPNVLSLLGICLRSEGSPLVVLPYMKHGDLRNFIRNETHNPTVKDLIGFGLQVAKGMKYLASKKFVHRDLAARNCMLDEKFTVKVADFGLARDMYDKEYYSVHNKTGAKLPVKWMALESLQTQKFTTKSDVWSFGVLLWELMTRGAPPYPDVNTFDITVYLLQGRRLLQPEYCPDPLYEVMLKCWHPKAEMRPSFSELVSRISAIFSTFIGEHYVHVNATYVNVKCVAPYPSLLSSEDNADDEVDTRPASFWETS
Chain of High affinity nerve growth factor receptor (P04629 whole entry): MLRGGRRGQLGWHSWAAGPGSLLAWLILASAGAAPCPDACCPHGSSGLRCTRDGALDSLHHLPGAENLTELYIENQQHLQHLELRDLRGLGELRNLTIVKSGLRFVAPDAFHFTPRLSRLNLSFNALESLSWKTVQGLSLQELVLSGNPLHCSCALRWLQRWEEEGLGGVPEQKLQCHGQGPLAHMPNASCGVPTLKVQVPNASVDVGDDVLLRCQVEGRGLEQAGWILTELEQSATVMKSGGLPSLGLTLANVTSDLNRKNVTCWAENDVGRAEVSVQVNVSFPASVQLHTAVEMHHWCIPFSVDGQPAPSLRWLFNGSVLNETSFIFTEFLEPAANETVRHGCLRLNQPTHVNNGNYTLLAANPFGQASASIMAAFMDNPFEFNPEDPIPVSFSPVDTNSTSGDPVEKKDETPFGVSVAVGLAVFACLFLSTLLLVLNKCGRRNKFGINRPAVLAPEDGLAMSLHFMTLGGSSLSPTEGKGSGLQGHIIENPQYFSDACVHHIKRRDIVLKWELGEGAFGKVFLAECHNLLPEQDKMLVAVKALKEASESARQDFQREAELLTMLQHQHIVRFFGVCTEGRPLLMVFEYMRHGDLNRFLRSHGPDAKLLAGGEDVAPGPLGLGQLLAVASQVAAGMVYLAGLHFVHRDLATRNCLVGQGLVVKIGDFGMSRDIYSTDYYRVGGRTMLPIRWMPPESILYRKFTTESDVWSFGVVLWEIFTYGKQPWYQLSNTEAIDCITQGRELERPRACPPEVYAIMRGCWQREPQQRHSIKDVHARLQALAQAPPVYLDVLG
Chain of MAP kinase-activated protein kinase 2 (P49137 whole entry): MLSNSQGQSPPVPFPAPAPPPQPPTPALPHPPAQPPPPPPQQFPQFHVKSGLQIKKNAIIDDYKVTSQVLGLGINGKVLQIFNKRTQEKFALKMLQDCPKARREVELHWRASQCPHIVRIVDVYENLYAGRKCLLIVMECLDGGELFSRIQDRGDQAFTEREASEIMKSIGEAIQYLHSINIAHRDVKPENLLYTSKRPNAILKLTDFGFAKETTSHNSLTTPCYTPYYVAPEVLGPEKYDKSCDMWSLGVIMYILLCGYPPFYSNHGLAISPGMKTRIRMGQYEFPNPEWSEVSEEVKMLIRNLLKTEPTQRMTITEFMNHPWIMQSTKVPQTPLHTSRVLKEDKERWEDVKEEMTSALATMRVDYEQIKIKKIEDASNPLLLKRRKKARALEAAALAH
Chain of Serine/threonine-protein kinase pim-1 (P11309 whole entry): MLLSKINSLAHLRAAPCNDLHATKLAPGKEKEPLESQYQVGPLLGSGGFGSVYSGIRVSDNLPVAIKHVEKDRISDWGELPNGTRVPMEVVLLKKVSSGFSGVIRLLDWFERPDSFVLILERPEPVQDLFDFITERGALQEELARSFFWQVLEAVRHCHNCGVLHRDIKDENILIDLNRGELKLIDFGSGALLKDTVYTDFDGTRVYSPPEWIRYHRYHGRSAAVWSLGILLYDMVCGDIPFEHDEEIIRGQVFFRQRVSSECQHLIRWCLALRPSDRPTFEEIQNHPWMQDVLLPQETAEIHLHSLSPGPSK
Chain of BDNF/NT-3 growth factors receptor (Q16620 whole entry): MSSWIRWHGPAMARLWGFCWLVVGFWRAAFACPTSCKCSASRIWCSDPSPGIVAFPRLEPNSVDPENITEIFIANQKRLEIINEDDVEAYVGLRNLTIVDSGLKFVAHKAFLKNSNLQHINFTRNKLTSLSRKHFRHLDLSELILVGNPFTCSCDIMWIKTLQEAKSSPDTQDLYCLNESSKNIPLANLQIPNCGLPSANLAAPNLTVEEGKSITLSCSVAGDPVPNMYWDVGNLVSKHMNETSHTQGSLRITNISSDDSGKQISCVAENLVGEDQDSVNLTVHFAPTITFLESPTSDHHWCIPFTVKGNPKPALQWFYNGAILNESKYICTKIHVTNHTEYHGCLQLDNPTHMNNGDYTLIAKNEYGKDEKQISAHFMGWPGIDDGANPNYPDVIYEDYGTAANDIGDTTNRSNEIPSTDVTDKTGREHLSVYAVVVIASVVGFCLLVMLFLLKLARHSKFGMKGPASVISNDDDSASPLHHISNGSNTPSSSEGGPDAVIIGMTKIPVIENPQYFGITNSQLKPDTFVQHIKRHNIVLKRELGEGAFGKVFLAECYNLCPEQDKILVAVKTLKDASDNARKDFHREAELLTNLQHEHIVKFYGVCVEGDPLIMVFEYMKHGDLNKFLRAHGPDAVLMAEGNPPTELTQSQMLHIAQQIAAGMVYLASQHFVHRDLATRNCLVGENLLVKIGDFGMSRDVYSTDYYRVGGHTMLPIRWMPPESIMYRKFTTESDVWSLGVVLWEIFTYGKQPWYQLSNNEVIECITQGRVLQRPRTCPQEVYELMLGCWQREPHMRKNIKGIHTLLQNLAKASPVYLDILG
Chain of Aurora kinase B (Q96GD4 whole entry): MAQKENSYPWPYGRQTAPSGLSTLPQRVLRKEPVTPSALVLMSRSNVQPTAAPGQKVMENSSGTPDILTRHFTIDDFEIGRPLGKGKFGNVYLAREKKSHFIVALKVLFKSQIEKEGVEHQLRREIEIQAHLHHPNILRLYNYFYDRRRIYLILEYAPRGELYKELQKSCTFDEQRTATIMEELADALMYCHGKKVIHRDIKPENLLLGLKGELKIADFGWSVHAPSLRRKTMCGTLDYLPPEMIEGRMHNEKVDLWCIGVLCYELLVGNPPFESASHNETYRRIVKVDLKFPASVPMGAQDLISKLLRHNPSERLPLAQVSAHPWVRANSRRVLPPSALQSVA

Structure (SMILES): CCOc1ccn(-c2ccc(F)cc2)c(=O)c1C(=O)Nc1ccc(Oc2ccnc(N)c2Cl)c(F)c1 [BMS-777607]
- pIC50 (Aurora kinase B): 7.11
- fraction unbound [1]: < 0.01
- pIC50 [2]: 7.00
- pIC50 [3]: < 6.30
- pIC50 [4]: < 5.70
- Tmax [5]: 0.5 h
- bioavailability [6]: 100%
- pIC50 [7]: 7.70
- pIC50 [8]: < 5.70
- Tmax [9]: 2.3 h
- fraction unbound [10]: < 0.01
- Cmax (Canis familiaris): 29 µM
- pIC50 [11]: < 5.70
- Tmax [12]: 1.7 h
- half-life [13]: 4.9 h
- clearance [14]: 0.82 mL/min/kg
- Cmax [15]: 4.5 µM
- pIC50 [16]: < 5.70
- pIC50 [17]: 6.26
- clearance [18]: 4.4 mL/min/kg
- inhibition in vivo at 6.25 mg/kg [19]: 66%
- bioavailability [20]: 100%
- bioavailability [21]: 100%
- Activity (Mus musculus [22]): Non-toxic
- AUC(0-t) at 24 h [23]: 37 µM·h
- pIC50 (NCI-N87): < 5.00
- pIC50 [24]: 8.74
- pIC50 (NCI-H1993): 6.82
- pIC50 [25]: 6.00
- pIC50 [26]: < 5.70
- Cmax (Rattus norvegicus): 8.7 µM
- pIC50 [27]: < 6.30
- pIC50 [28]: 7.85
- pIC50 [29]: < 5.70
- pIC50 [30]: 6.54
- fraction unbound [31]: < 0.01
- pIC50 [32]: 8.41
- Cmax (Mus musculus [33]): 17.6 µM
- Activity (Mus musculus [34]): Non-toxic
- clearance [35]: 12.1 mL/min/kg
- pIC50 [36]: 6.72
- Cmax [37]: 43.7 µM
- half-life [38]: 4.5 h
- AUC(0-t) at 24 h [39]: 567 µM·h
- pIC50 [40]: 6.80
- inhibition in vivo at 50 mg/kg [41]: 102%
- inhibition in vivo at 25 mg/kg [42]: 95%
- pIC50 (Ephrin type-A receptor 3): < 6.30
- half-life [43]: 4.8 h
- solubility [44]: 400 µg/mL (≈ 780 µM)
- Vd [45]: 0.2 L/kg
- Vd [46]: 1 L/kg
- Activity (Mus musculus [47]): Non-toxic
- pIC50 [48]: 6.74
- Vd [49]: 1.2 L/kg
- pIC50 [50]: 8.37

Structure (SMILES): Nc1cc(Oc2ccc(NC(=O)c3cccn(-c4ccc(F)cc4)c3=O)cc2F)ccn1
- pIC50 [2]: 6.77
- pIC50 [32]: 8.35

Structure (SMILES): O=C(Nc1ccc(Oc2ccnc3[nH]ccc23)c(F)c1)c1cccn(-c2ccc(F)cc2)c1=O
- pIC50 [2]: 7.22

Structure (SMILES): Nc1nccc(Oc2ccc(NC(=O)c3c(OCCO)ccn(-c4ccc(F)cc4)c3=O)cc2F)c1Cl
- pIC50 [2]: 6.60
- pIC50 [32]: 8.59

Structure (SMILES): NCC#Cc1c(Oc2ccc(NC(=O)c3cccn(-c4ccc(F)cc4)c3=O)cc2F)ccnc1N
- pIC50 [2]: 6.68
- pIC50 [32]: 8.42

Structure (SMILES): CN1CCN(Cc2c(Oc3ccc(NC(=O)c4cccn(-c5ccc(F)cc5)c4=O)cc3F)ccnc2N)CC1
- pIC50 [2]: 5.55
- pIC50 [32]: 8.23
